Laboratory results taken from ChEMBL document CHEMBL2331374, “Novel leucine ureido derivatives as inhibitors of aminopeptidase N (APN)” (Bioorg Med Chem, 2013).

What was measured:
Aminopeptidase N [1] = target: Aminopeptidase N (Homo sapiens, UniProt P15144); assay: Inhibition of aminopeptidase N in human ES2 cells using L-leu-p-nitroanilide as substrate incubated for 5 mins prior to substrate addition measured after 30 mins by spectrophotometric analysis; type: cell-based
Method in brief: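 Whole ES-2 cell suspension in PBS (1 × 10^5 cells/well) used as enzyme source. Compounds at various concentrations preincubated 5 min at 37 °C, then L-leu-p-nitroanilide added and incubated 30 min at 37 °C. IC50 from triplicate experiments, mean ± SD.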

[2] = target: Histone deacetylase 1/3/5/8 (Homo sapiens, UniProt Q13547+O15379+Q9UQL6+Q9BY41); assay: Inhibition of HDAC1/HDAC3/HDAC5/HDAC8 in human HeLa nuclear extract using Boc-Lys(acetyl)-AMC as substrate incubated for 5 mins prior to substrate measured after 30 mins by spectrophotometric analysis; type: protein assay
Aminopeptidase N [3] = target: T1, Aminopeptidase N (Sus scrofa, UniProt P15145); assay: Inhibition of pig microsomal aminopeptidase N using L-leu-p-nitroanilide as substrate incubated for 5 mins prior to substrate addition measured after 30 mins by spectrophotometric analysis
T1 sequence (P15145 whole entry): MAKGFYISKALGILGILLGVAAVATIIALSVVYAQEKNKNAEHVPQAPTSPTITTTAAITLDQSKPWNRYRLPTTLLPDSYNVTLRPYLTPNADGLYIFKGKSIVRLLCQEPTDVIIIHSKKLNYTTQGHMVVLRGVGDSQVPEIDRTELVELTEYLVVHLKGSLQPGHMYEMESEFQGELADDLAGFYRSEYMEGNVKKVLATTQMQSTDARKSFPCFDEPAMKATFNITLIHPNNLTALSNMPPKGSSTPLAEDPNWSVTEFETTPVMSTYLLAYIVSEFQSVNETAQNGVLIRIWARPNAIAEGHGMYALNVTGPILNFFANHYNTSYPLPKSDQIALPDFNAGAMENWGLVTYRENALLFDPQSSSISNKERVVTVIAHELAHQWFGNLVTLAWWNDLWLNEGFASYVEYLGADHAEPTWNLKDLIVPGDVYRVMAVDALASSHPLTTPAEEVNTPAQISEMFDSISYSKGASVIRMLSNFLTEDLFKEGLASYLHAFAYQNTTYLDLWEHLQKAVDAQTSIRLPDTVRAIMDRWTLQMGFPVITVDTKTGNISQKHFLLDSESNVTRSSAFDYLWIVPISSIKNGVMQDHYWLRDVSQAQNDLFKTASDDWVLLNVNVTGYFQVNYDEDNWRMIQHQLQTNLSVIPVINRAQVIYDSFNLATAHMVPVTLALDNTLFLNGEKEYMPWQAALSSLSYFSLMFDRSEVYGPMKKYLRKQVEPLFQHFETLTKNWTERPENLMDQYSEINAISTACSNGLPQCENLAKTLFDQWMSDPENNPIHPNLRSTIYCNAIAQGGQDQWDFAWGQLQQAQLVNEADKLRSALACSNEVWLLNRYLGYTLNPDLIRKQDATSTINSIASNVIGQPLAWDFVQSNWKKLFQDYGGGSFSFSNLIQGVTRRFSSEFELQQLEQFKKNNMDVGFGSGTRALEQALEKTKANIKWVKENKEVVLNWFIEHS
Method in brief: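 Porcine kidney microsomal aminopeptidase in 50 mM PBS, pH 7.2. Compounds at various concentrations preincubated with enzyme 5 min at 37 °C, then L-leu-p-nitroanilide added and incubated 30 min at 37 °C. IC50 from triplicate experiments, mean ± SD.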

U-937 = assay: Antiproliferative activity against human U937 cells after 48 hrs by MTT assay; type: functional, cell-based; details: U-937, 48 h
Method in brief: (§1)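 Cells grown in RPMI1640 with FBS at 37 °C, 5% CO2; seeded 5000/well, 4 h before adding inhibitor at varied concentrations. After 48 h, 1% MTT added for 4 h, formazan dissolved in DMSO (15 min mixing), OD read at 570 nm. IC50 from three independent experiments, mean values.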

[4] = Antiproliferative activity against human ES2 cells after 48 hrs by MTT assay; type: functional, cell-based; details: ES-2, 48 h; method in brief: as §1

Sequence of Aminopeptidase N (Homo sapiens, UniProt P15144) (P15144 whole entry): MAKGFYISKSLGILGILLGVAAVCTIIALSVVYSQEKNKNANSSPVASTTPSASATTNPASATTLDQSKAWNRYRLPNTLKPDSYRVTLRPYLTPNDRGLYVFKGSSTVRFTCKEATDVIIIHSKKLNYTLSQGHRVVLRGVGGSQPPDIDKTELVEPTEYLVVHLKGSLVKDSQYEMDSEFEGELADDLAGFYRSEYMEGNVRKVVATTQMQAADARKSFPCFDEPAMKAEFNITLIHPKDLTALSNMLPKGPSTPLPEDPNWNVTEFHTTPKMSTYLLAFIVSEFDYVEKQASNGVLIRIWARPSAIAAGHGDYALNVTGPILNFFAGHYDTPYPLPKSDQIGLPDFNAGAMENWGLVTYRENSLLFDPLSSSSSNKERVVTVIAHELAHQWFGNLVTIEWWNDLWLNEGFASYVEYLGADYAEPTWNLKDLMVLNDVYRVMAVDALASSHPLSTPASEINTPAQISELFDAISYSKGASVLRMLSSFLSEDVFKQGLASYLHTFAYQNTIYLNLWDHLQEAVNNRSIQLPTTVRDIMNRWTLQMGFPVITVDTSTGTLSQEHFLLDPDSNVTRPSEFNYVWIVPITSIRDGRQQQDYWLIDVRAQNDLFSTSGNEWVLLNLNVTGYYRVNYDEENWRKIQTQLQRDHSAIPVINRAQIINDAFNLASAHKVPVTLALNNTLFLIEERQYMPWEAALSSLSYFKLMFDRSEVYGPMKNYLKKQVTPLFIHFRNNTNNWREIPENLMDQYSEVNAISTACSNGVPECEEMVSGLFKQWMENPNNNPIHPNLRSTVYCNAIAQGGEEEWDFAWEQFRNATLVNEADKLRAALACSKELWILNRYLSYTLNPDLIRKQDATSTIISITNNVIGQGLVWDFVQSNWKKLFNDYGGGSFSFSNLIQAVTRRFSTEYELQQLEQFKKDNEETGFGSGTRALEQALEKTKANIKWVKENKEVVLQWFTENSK

IC50 (Aminopeptidase N [1])	IC50 [2]	IC50 (Aminopeptidase N [3])	IC50 (U-937)	SMILES	IC50 [4]
	> 100 µM	0.52 µM		CC(C)C[C@H](NC(=O)Nc1ccccc1F)C(=O)NO	
	> 100 µM	1.7 µM		CC(C)C[C@H](NC(=O)Nc1cccc(O)c1)C(=O)NO	
	> 100 µM		> 1000 µM	CC(C)C[C@H](NC(=O)[C@@H](O)[C@H](N)Cc1ccccc1)C(=O)O [UBENIMEX]	620 µM
	> 100 µM	0.44 µM		Cc1cccc(CNC(=O)N[C@@H](CC(C)C)C(=O)NO)c1	
0.61 µM	> 100 µM	0.18 µM		Cc1ccccc1NC(=O)N[C@@H](CC(C)C)C(=O)NO	
	> 100 µM	11.9 µM		CC(C)C[C@H](NC(=O)Nc1ccccc1O)C(=O)NO	
	> 100 µM	1.15 µM		CC(C)C[C@H](NC(=O)Nc1ccccc1)C(=O)NO	

More lines, now with the values behind:

SMILES	IC50 (Aminopeptidase N [1])	IC50 [2]	IC50 (Aminopeptidase N [3])	IC50 (U-937)	IC50 [4]
CC(C)C[C@H](NC(=O)NCc1ccccc1Br)C(=O)NO	0.73 µM	> 100 µM	0.13 µM		
CC(C)C[C@H](NC(=O)Nc1cccc(F)c1)C(=O)NO		> 100 µM	1.9 µM		
CC(C)C[C@H](NC(=O)Nc1ccccc1C(F)(F)F)C(=O)NO		> 100 µM	0.79 µM		
CC(C)C[C@H](NC(=O)NCc1ccccc1Cl)C(=O)NO	0.65 µM	> 100 µM	0.22 µM		
COc1cccc(NC(=O)N[C@@H](CC(C)C)C(=O)NO)c1		> 100 µM	1.36 µM		
CC(C)C[C@H](NC(=O)NCc1cccc(Cl)c1)C(=O)NO		> 100 µM	0.35 µM		
CC(C)C[C@H](NC(=O)Nc1cccc(Br)c1)C(=O)NO		> 100 µM	0.58 µM		
COc1ccccc1NC(=O)N[C@@H](CC(C)C)C(=O)NO	0.7 µM	> 100 µM	0.13 µM	> 1000 µM	480 µM
CC(C)C[C@H](NC(=O)Nc1cccc(C(F)(F)F)c1)C(=O)NO		> 100 µM	1.97 µM		
Cc1cccc(NC(=O)N[C@@H](CC(C)C)C(=O)NO)c1		> 100 µM	0.24 µM		
Cc1ccccc1CNC(=O)N[C@@H](CC(C)C)C(=O)NO		> 100 µM	0.9 µM		
CC(C)C[C@H](NC(=O)Nc1cccc(Cl)c1)C(=O)NO		> 100 µM	1.66 µM		
CC(C)C[C@H](NC(=O)NCc1ccccc1F)C(=O)NO		> 100 µM	1.38 µM		
CC(C)C[C@H](NC(=O)Nc1ccccc1Br)C(=O)NO	0.53 µM	> 100 µM	0.06 µM	> 1000 µM	405 µM
CC(C)C[C@H](NC(=O)Nc1ccccc1Cl)C(=O)NO	1.31 µM	> 100 µM	0.093 µM	> 1000 µM	615 µM
